Results published in PMC4183726 (Journal of biomolecular screening, 2014).
Counter-ions that a name gives are not always drawn. Like-named read-outs stand apart in the source and are kept apart here.

Assays:
MBD2-MBD [1] = target: T1, MBD2-MBD (Homo sapiens, UniProt Q9UBB5); experiment: TR-FRET dose-response; type: binding; conditions: for dose-response for inhibition of MBD2-MBD binding to methylated DNA (in words): TR-FRET, dose range tested up to 20 µM
SP-1 = SP-1 (Homo sapiens, UniProt P08047); experiment: TR-FRET counter screen with transcription factor SP-1 binding to DNA; conditions: for inhibition of SP-1 binding to DNA (in words): TR-FRET counter screen, dose response
Chain of SP-1 (P08047 whole entry): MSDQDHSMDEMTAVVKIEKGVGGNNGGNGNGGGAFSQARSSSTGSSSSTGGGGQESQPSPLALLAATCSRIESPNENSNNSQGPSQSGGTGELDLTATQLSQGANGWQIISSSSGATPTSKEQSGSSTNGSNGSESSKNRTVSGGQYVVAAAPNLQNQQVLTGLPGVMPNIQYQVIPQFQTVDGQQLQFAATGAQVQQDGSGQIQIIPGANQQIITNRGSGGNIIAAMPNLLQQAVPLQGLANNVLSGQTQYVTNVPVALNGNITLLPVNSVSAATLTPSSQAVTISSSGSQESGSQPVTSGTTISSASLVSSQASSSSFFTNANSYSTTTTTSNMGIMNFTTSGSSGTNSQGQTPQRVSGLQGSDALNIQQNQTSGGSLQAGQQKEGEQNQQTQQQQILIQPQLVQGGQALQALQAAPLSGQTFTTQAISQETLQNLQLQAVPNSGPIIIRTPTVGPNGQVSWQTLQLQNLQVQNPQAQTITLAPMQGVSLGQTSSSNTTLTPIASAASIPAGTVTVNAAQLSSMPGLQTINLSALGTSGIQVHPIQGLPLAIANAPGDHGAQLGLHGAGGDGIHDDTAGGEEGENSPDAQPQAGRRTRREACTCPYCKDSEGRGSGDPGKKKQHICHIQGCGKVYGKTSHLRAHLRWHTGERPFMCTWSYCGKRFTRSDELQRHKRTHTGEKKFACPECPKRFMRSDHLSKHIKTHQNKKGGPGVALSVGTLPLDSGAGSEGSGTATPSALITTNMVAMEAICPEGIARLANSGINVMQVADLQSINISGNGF

MBD2-MBD [2] = target: T1, MBD2-MBD; conditions: read-out: EC50 of MBD2-MBD binding to DNA; FP assay
Summary of the method: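 His-tagged MBD2-MBD expressed in E. coli BL21 DE3 and purified by Ni-NTA and gel filtration. Protein dilution series in 10 mM Tris-HCl pH 7.4, 125 mM NaCl, 4% glycerol, 1 mM MgCl2, 0.5 mM EDTA, 0.5 mM DTT, 0.2% Tween-20. Added 10nM FAM-labelled hairpin oligo (CpG-methylated or unmethylated; annealed at 95°C, then ice). 1 h at 4°C with shaking, quadruplicate. Ex 470/em 525 nm; anisotropy plotted against protein concentration and curve-fitted.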

MBD2-MBD [3] = target: T1, MBD2-MBD; experiment: TR-FRET binding curves of MBD2-MBD to methylated and unmethylated DNA; conditions: read-out: EC50 of MBD2-MBD binding to DNA; TR-FRET assay
Summary of the method: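 His-tagged MBD2-MBD (25nM; E. coli-expressed, Ni-NTA and gel-filtration purified) in the FP binding buffer. FAM-labelled methylated or unmethylated hairpin oligo added as a dilution series, with 5 nM Tb-anti-His antibody. 1 h at 4°C with shaking. Ex 332 nm; emission 485 and 515 nm read after a 50 µsec delay over 400 µsec. No-protein 515/485 ratio subtracted; plotted against total DNA concentration and curve-fitted.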

MBD2-MBD [4] = target: MBD2-MBD (UniProt Q9UBB5 145-213); experiment: fluorescence polarization
Chain of MBD2-MBD (UniProt Q9UBB5 145-213) (Q9UBB5 145-213): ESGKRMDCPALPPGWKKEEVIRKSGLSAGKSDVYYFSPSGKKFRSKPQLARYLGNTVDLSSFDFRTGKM

T1 sequence (Q9UBB5 145-213 limits assumed): as the sequence (Q9UBB5 145-213) above

| Molecule | dose-response for inhibition of MBD2-MBD binding to methylated DNA (in words) (MBD2-MBD [1]) | inhibition of SP-1 binding to DNA (in words) (SP-1) | IC50 (MBD2-MBD [1]) [µM] | also measured |
| --- | --- | --- | --- | --- |
| CN(N=O)c1cc(O)ccc1O [Dephostatin] | failed to show appreciable inhibition |  |  |  |
| unmethylated DNA: FAM-labeled hairpin oligonucleotide 5′-ATGCTCGTAGCACTTTTGTGCTACGAGCAT-3′ (unmethylated) (DNA, backbone not given here; FAM label, hairpin) |  |  |  | EC50 (SP-1; read-out: EC50 of SP-1 binding to DNA, TR-FRET assay, binding curve): 0.022 µM; EC50 (MBD2-MBD [2]): > 1 µM; EC50 (MBD2-MBD [3]): > 1 µM |
| O=C(O)C1=CC(=C(c2ccc(O)c(C(=O)O)c2)c2ccc(O)c(C(=O)O)c2)C=CC1=O [Aurintricarboxylic acid] | showed a sigmoidal dose-response | prevented binding of SP1 to DNA with similar potency | 0.0027 |  |
| O=C1c2c(O)ccc(O)c2C(=O)c2c(NCCNCCO)ccc(NCCNCCO)c21 [Mitoxantrone] | showed a sigmoidal dose-response | prevented binding of SP1 to DNA with similar potency | 0.094 | IC50 (SP-1): 0.314 µM |
| N[C@H](C(=O)O)[C@H]1C[C@@H]1C(=O)O [(2S,1S,2S)-2-(carboxycyclopropyl)glycine] | failed to show appreciable inhibition |  |  |  |
| CN(N=O)c1ccc(O)c(O)c1 [Me-3,4-dephostatin] | failed to show appreciable inhibition |  |  |  |
| NC(Cc1cc(O)c(O)cc1O)C(=O)O (racemic) [6-Hydroxy-DL-DOPA] | failed to show appreciable inhibition |  |  |  |
| CC(=O)[C@]1(O)Cc2c(O)c3c(c(O)c2[C@@H](O[C@H]2C[C@H](N)[C@H](O)[C@H](C)O2)C1)C(=O)c1ccccc1C3=O [Idarubicin] | showed a sigmoidal dose-response | prevented binding of SP1 to DNA with similar potency | 0.196 | IC50 (SP-1): 0.58 µM |
| CCN(CC)CCOCCOC(=O)C1(c2ccccc2)CCCC1 [Carbetapentane citrate] | failed to show appreciable inhibition |  |  |  |
| ATGCTCGTAGCACTTTTGTGCTACGAGCAT (structured_DNA, 5-methyl-C at C6 and C24 (printed Cme)) [methylated hairpin FAM] |  |  |  | apparent K (half saturation) (MBD2-MBD [4]): 42.7 nM |
